Consider 34 molecules from ChEMBL document CHEMBL3227978, “Azetidine derivatives of tricyclic antidepressant agents” (J Med Chem, 1979).

Active and inactive are the calls of the source. No cut-off for these calls is given here.

For data set [1], the system named is Mus musculus. Put plainly: Antidepressant activity in ICEM:CET (SPF Caw) mouse assessed as antagonism of reserpine-induced blepharospasm at 25 mg/kg, po administered via gavage 30 mins before reserpine challenge measured 1 hr after reserpine treatment. It is filed as functional, organism-based. On the set-up: dose 25 mg/kg. The essentials:
(§1)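 Male mice, 18-22 g, groups of ten, housed the evening before with a 9-h fast and water until 2 h before testing. Gavage dosing at 25 mg/kg in 0.5% Methocel, 30 min before reserpine 2.5 mg/kg ip in 0.5% acetic acid. Read blind: blepharospasm scored (Rubin scale) at 1 h, rectal thermocouple temperature at 4 h.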

For data set [2], the system named is Mus musculus. Put plainly: Antidepressant activity in ICEM:CET (SPF Caw) mouse assessed as antagonism of reserpine-induced hypothermia at 25 mg/kg, po administered via gavage 30 mins before reserpine challenge measured 4 hrs after reserpine treatment. It is filed as functional, organism-based. On the set-up: dose 25 mg/kg. The essentials: as §1
The test system of data set [3] is Mus musculus. Put plainly: Antidepressant activity in po dosed ICEM:CET (SPF Caw) mouse assessed as antagonism of reserpine-induced blepharospasm administered via gavage 30 mins before reserpine challenge measured 1 hr after reserpine treatment. It is filed as functional. In a few lines: (§2)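 Groups of ten male mice (18-22 g), fasted 9 h with water until 2 h pre-test. Oral gavage in 0.5% Methocel at doses below the 25 mg/kg screen, 30 min before reserpine 2.5 mg/kg ip. Blepharospasm scored blind at 1 h, rectal temperature at 4 h. ED50 estimated by eye-fit linear plots on semilogarithmic paper.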

Data set [4] relates to Mus musculus. In words: Antidepressant activity in po dosed ICEM:CET (SPF Caw) mouse assessed as antagonism of reserpine-induced hypothermia administered via gavage 30 mins before reserpine challenge measured 4 hrs after reserpine treatment. In kind it is functional. In a few lines:
as §2

Data set [5] deals with Mus musculus. Put plainly: Anticonvulsant activity in po dosed ICEM:CET (SPF Caw) mouse assessed as antagonism of pentylenetetrazole-induced flexor-extensor tonic convulsions administered via gavage 30 mins before pentylenetetrazole challenge. In kind it is functional. In a few lines:
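Male mice, 18-22 g, dosed orally by gavage in 0.5% Methocel (0.1 mL/10 g), starting at a 50 mg/kg screening dose, then graded doses. Pentylenetetrazole 130 mg/kg ip given 30 min later. Ten mice per dose and for controls. Dose preventing flexor-extensor tonic convulsions in 50% of animals read from dose-response curves (ED50).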

A short description of data set [6]: (§3) Orientative acute toxicity in po dosed ICEM:CET (SPF Caw) mouse administered via gavage measured for 60 mins after drug dosing by Irwin's test. In kind it is organism-based. The settings on record: ICEM:CET (SPF Caw), in vivo. The essentials: (§4)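 Male ICEM:CET (SPF Caw) mice, 18-22 g. Oral gavage, suspended or dissolved in 0.5% Methocel at 0.1 mL/10 g body weight. Doses of at least 25, 50, 100, 200, 400 and 800 mg/kg, four animals per dose. Animals were observed closely for 60 min after dosing during Irwin's symptomatologic test, and an approximate LD50 was estimated.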

For data set [7], the system named is Mus musculus. The description is as §3. It is filed as organism-based. The settings on record: in vivo, 1 h. The essentials: as §4
[8] abbreviates: Mus musculus, ICEM:CET(SPF Caw), po, read-out: ED50.

As to `c1ccc2c(c1)COc1ccccc1N2CC1CNC1`, the result in the data set on Mus musculus [1] and in the data set on Mus musculus [2] was inactive.
Take `CN1CC(N2c3ccccc3CCc3ccccc32)C1`: the result in the data set on Mus musculus [1] and with Mus musculus [2] was inactive.
Regarding `CC(C)(C)N1CC(N2c3ccccc3Sc3ccc(Cl)cc32)C1`, the result with Mus musculus [1] and with Mus musculus [2] was inactive.
`CC(C)(C)N1CC(N2c3ccccc3C=Cc3ccccc32)C1`: the outcome with Mus musculus [1] and with Mus musculus [2] was inactive.
As to `CC(C)(C)N1CC(N2c3ccccc3Sc3ccccc32)C1`, the result with Mus musculus [1] and in the data set on Mus musculus [2] was inactive.
In the case of `CC(C)N1CC(CN2c3ccccc3COc3ccccc32)C1`, the result in the data set on Mus musculus [1] and with Mus musculus [2] was inactive.
For `CC(C)(C)N1CC(N2c3ccccc3Sc3ccc(C(F)(F)F)cc32)C1`, the outcome in the data set with Mus musculus [1] and with Mus musculus [2] was inactive.
For `c1ccc2c(c1)CCc1ccccc1N2CC1CNC1`, the outcome with Mus musculus [1] and in the data set on Mus musculus [2] was inactive.
Consider `c1ccc2c(c1)Sc1ccccc1N2C1CNC1`, for which the result in the data set on Mus musculus [1] and with Mus musculus [2] was inactive.
Consider `CC(C)N1CC(N2c3ccccc3COc3ccccc32)C1`, for which the outcome in the data set on Mus musculus [1] and in the data set on Mus musculus [2] was inactive.
Turning to `CC(C)N1CC(CN2c3ccccc3CCc3ccccc32)C1`, the result in the data set with Mus musculus [1] and with Mus musculus [2] was inactive.
In the case of `OCCN1CCN(C2CN(C3c4ccccc4CCc4ccccc43)C2)CC1`, the ED50 is more than 25 mg/kg in the data set with Mus musculus [3] (setting [8]), more than 25 mg/kg with Mus musculus [4] (setting [8]) and 31 mg/kg in the data set on Mus musculus [5] (setting [8]). The molecule also registered an LD50 at 1 h in data set [6] of 400 mg/kg.
`CC(C)N1CC(N2c3ccccc3CCc3ccccc32)C1`: the result with Mus musculus [1] and in the data set with Mus musculus [2] was inactive.
Consider `CN(C)C1CN(C2c3ccccc3CCc3ccc(Cl)cc32)C1` (configuration not stated), for which the figures for the ED50 in the data set with Mus musculus [3] (setting [8]), with Mus musculus [4] (setting [8]) and in the data set with Mus musculus [5] (setting [8]) were 12.5 mg/kg, 8.6 mg/kg and 29.9 mg/kg, respectively. In data set [6], this molecule registered an LD50 at 1 h of 400 mg/kg.
In the same order, the values of `CNC1CN(C2c3ccccc3CSc3ccc(OC)cc32)C1` (configuration not stated) are 21.8 mg/kg, more than 25 mg/kg, more than 50 mg/kg and 400 mg/kg.
`COc1ccc2c(c1)C(N1CC(N(C)C)C1)c1ccccc1CO2` (configuration not stated): the median effective dose (ED50) in the data set with Mus musculus [3] (setting [8]) is more than 25 mg/kg; with Mus musculus [4] (setting [8]), more than 25 mg/kg; with Mus musculus [5] (setting [8]), more than 50 mg/kg. For the same molecule, in data set [6], the LD50 at 1 h worked out at 400 mg/kg.
As to `CN(C)C1CN(C2c3ccccc3COc3ccccc32)C1` (configuration not stated), the values for the ED50 with Mus musculus [3] (setting [8]), in the data set on Mus musculus [4] (setting [8]) and in the data set with Mus musculus [5] (setting [8]) were 5.6 mg/kg, 23 mg/kg and 28.5 mg/kg, respectively. The LD50 at 1 h in data set [6] was found to be 100 mg/kg.
In the same order, the values of `CNC1CN(C2c3ccccc3CCc3ccc(Cl)cc32)C1` (configuration not stated) are more than 25 mg/kg, more than 25 mg/kg, 27.9 mg/kg and 400 mg/kg.
Regarding `c1ccc2c(c1)COc1ccccc1N2C1CNC1`, the result in the data set with Mus musculus [1] and in the data set on Mus musculus [2] was inactive.
Consider `CC(Cc1ccccc1)NC1CN(C2c3ccccc3CCc3ccccc32)C1` (configuration not stated), for which the values for the median effective dose (ED50) with Mus musculus [3] (setting [8]), with Mus musculus [4] (setting [8]) and in the data set with Mus musculus [5] (setting [8]) were more than 25 mg/kg, more than 25 mg/kg and more than 50 mg/kg, respectively. The same molecule came in with an LD50 at 1 h in data set [6] of more than 800 mg/kg.
Consider `CNC1CN(C2c3ccccc3COc3ccccc32)C1.O=C(O)/C=C/C(=O)O` (single isomer, unassigned; (-)), for which the median effective dose (ED50) with Mus musculus [3] was 1.3 mg/kg; with Mus musculus [4], 14.1 mg/kg; in the data set on Mus musculus [5] it was more than 50 mg/kg. Also, the LD50 in the data set on Mus musculus [7] worked out at 100 mg/kg.
For `CNC1CN(C2c3ccccc3COc3ccc(OC)cc32)C1` (configuration not stated), the ED50 with Mus musculus [3] (setting [8]) is more than 25 mg/kg; with Mus musculus [4] (setting [8]) it was more than 25 mg/kg; in the data set with Mus musculus [5] (setting [8]) it was 45.8 mg/kg. In data set [6], this molecule came in with an LD50 at 1 h of 200 mg/kg.
In the case of `CN(C(N)=O)C1CN(C2c3ccccc3CCc3ccccc32)C1`, the ED50 with Mus musculus [3] (setting [8]) is more than 12.5 mg/kg; in the data set with Mus musculus [4] (setting [8]) it was 12.5 mg/kg; in the data set with Mus musculus [5] (setting [8]), more than 12.5 mg/kg. The molecule also had a 50% lethal dose (LD50) at 1 h in data set [6] of 400 mg/kg.
Turning to `CNCCN(C)C1c2ccccc2CCc2ccccc21`, the ED50 was more than 25 mg/kg in the data set on Mus musculus [3] (setting [8]), more than 25 mg/kg with Mus musculus [4] (setting [8]) and 18 mg/kg in the data set on Mus musculus [5] (setting [8]). This molecule registered an LD50 at 1 h in data set [6] of 200 mg/kg.
Take `NCC1CN(C2c3ccccc3CCc3ccccc32)C1`: the ED50 in the data set with Mus musculus [3] (setting [8]) is more than 25 mg/kg; with Mus musculus [4] (setting [8]) it was more than 25 mg/kg; in the data set on Mus musculus [5] (setting [8]) it was more than 50 mg/kg. In data set [6], this molecule gave an LD50 at 1 h of 400 mg/kg.
For the molecule `CC(C)(C)N1CC(N2c3ccccc3COc3ccccc32)C1`, the outcome in the data set with Mus musculus [1] and in the data set with Mus musculus [2] was inactive.
Consider `c1ccc2c(c1)CCc1ccccc1N2C1CNC1`, for which the outcome in the data set on Mus musculus [1] and in the data set on Mus musculus [2] was inactive.
Consider `CNC1CCN(C2c3ccccc3CCc3ccccc32)C1` (configuration not stated), for which the ED50 with Mus musculus [3] (setting [8]) is more than 25 mg/kg; with Mus musculus [4] (setting [8]), more than 25 mg/kg; with Mus musculus [5] (setting [8]), 45 mg/kg. The LD50 at 1 h in data set [6] is 200 mg/kg.
With `CC(C)(C)N1CC(N2c3ccccc3CCc3ccc(Cl)cc32)C1`, the outcome in the data set with Mus musculus [1] and with Mus musculus [2] was inactive.
Take `c1ccc2c(c1)CCc1ccccc1C2N1CCNCC1`: the ED50 with Mus musculus [3] (setting [8]) is 24 mg/kg; in the data set on Mus musculus [4] (setting [8]), more than 25 mg/kg; with Mus musculus [5] (setting [8]) it was more than 50 mg/kg. Moreover, the LD50 at 1 h in data set [6] amounted to 50 mg/kg.
The matching figures for `CNC1CN(C2c3ccccc3CCc3ccccc32)C1`: 2.9 mg/kg, 7.3 mg/kg, 13.4 mg/kg and 400 mg/kg.
For `CC(C)(C)N1CC(N2c3ccccc3CCc3ccccc32)C1`, the result in the data set with Mus musculus [1] and in the data set on Mus musculus [2] was inactive.
As for `CNC1(C)CN(C2c3ccccc3CCc3ccccc32)C1`, the ED50 was more than 25 mg/kg with Mus musculus [3] (setting [8]), more than 25 mg/kg in the data set on Mus musculus [4] (setting [8]) and 44.6 mg/kg in the data set on Mus musculus [5] (setting [8]). The molecule also came in with an LD50 at 1 h in data set [6] of 200 mg/kg.
For the molecule `CCNC1CN(C2c3ccccc3COc3ccccc32)C1` (configuration not stated), the 50% effective dose (ED50) worked out at 4.8 mg/kg with Mus musculus [3] (setting [8]), 22.2 mg/kg with Mus musculus [4] (setting [8]) and 25.3 mg/kg in the data set on Mus musculus [5] (setting [8]). The LD50 at 1 h in data set [6] is 200 mg/kg.

As a reminder, the ED50 is the dose that gives a 50% effect, or the effect in half of the subjects. In general, LD50 refers to the dose expected to kill half of the subjects tested. Low readings indicate a more toxic substance, high ones a less toxic substance.
